Reference: ChEMBL document CHEMBL1240506, “Identification and development of novel inhibitors of Toxoplasma gondii enoyl reductase” (J Med Chem, 2010)
≈ marks a conversion by molar mass, not a printed value. Calls of active or inactive are those of the source. The calls are words filed in the database; no cut-off is given here.

How the values were obtained:
[1] = target: T1, Enoyl-acyl carrier reductase (Toxoplasma gondii, UniProt Q6UCJ9); test: Inhibition of Toxoplasma gondii enoyl reductase
T1 sequence (Q6UCJ9 whole entry): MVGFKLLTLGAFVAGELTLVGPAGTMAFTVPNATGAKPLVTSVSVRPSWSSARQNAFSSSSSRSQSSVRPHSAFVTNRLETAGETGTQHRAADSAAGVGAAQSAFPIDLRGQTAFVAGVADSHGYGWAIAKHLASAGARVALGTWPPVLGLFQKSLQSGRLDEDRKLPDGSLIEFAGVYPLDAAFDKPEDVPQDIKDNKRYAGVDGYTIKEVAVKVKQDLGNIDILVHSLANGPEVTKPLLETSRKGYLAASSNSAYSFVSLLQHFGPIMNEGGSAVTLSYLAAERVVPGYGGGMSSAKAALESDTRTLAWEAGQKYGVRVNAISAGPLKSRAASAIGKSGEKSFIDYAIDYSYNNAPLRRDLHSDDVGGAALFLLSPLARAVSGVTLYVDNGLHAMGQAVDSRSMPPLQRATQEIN
Outline: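 Recombinant TgENR (20 nM) was assayed in 100 mM Na/K phosphate pH 7.5, 150 mM NaCl and 100 μM NADH. Compounds were added in DMSO (2% final), and reactions were started at 25°C with 100 μM crotonyl-CoA. NADH consumption was followed at 340 nm.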

HFF [2] = test: Toxicity to HFF at highest concentration; type: cell-based; details: human
Outline: (§1)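 Host-cell toxicity was tested on non-confluent fibroblast monolayers by 3H-thymidine incorporation, alongside visual inspection of monolayer integrity. Testing ran simultaneously with the parasite inhibition assay, and the highest concentration tested was scored.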

HFF [3] = test: Toxicity to HFF; type: cell-based; details: human; outline: as §1
CYP3A4 = CYP3A4 (Homo sapiens, UniProt P08684); test: Inhibition of CYP3A4 at 10 uM; type: ADME
Outline: (§2)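 Inhibition was measured against recombinant CYP450 isozymes 2C9, 2D6 and 3A4, each with compound at 10μM, and reported as percent inhibition.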

[4] = Metabolic stability in human liver microsome assessed as compound remaining after 60 mins; type: ADME; details: liver microsomes, read-out: INH
Outline: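 Compounds were incubated with pooled human liver microsomes for 60 minutes, and the percentage of parent compound remaining was measured.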

CYP2D6 = CYP2D6 (Homo sapiens, UniProt P10635); test: Inhibition of CYP2D6 at 10 uM; type: ADME; outline: as §2
Toxoplasma gondii [5] = test: Antiparasitic activity against Toxoplasma gondii infected in HFF after 24 hrs by [3H]uracil incorporation assay; type: functional
Outline: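 Human foreskin fibroblasts were infected with T. gondii tachyzoites and given 1 h to invade before inhibitors were added. Cultures ran 3 days, then 3H-uracil was added for a further day. Parasite growth was read as uracil incorporation by liquid scintillation counting. MIC50 and MIC90 are the concentrations giving 50% and 90% growth inhibition. There were 6 replicate samples per group.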

CYP2C9 = CYP2C9 (Homo sapiens, UniProt P11712); test: Inhibition of CYP2C9 at 10 uM; type: ADME; outline: as §2
Toxoplasma gondii [6] = test: Antiparasitic activity against Toxoplasma gondii RH infected in ip dosed CD1 mouse; type: functional, organism-based
Outline: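 CD1 mice were infected intraperitoneally with 2000 RH (Type 1) parasites, a lethal inoculum. Inhibitors were given intraperitoneally at 10mg/kg. Read-outs were peritoneal parasite burden by microscopy at day 5 and survival up to day 5 post-infection. There were 6 mice per group.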

CYP3A4, sequence (P08684 whole entry): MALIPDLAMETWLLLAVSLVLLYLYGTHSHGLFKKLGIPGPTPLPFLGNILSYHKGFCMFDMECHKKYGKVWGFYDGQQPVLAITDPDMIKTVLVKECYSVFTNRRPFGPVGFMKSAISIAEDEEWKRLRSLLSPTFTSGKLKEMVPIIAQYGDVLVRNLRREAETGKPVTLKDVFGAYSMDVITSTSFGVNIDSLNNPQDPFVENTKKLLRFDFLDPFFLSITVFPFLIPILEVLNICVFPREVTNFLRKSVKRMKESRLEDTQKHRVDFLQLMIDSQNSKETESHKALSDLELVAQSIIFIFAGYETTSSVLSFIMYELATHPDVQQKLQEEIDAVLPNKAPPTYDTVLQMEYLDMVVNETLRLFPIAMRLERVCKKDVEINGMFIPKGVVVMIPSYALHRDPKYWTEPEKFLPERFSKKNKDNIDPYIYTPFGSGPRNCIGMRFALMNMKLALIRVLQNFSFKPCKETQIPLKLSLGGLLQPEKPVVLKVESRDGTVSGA
CYP2D6, sequence (P10635 whole entry): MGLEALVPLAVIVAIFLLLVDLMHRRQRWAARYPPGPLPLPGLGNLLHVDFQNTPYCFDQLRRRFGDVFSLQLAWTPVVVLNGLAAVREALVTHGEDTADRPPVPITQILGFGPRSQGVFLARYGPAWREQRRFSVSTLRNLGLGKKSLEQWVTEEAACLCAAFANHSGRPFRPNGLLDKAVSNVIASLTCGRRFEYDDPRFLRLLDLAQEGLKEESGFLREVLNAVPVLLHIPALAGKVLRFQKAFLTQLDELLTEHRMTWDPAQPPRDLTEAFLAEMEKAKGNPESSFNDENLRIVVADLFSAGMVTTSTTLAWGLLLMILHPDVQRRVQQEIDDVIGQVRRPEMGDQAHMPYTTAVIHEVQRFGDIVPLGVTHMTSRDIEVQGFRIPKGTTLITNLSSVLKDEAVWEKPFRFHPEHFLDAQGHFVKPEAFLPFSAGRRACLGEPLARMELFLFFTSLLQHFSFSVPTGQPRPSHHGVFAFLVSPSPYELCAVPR
CYP2C9, sequence (P11712 whole entry): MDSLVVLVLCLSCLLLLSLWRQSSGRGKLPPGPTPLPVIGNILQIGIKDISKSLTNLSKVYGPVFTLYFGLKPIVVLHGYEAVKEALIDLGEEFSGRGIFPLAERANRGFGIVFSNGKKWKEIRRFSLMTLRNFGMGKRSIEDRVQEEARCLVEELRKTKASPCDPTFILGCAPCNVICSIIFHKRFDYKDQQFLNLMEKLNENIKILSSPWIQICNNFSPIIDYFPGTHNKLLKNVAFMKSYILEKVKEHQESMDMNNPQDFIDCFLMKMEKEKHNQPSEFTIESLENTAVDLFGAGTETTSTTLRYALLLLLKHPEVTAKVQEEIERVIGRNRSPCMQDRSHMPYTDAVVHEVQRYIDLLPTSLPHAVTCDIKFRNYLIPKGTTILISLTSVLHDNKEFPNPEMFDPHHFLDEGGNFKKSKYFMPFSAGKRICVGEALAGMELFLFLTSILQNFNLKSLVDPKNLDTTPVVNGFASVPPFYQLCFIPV

For `CCCc1ccc(Oc2ccc(C#N)cc2Cl)c(O)c1`, the IC50 [1] was < 0.02 µM, the Activity (HFF [2]) was “Non-toxic” and the Activity (HFF [3]) was 5 µM. For the same molecule, the inhibition at 10 µM (CYP3A4) was < 22%, the remaining at 1 h [4] was 45.1% and the inhibition at 10 µM (CYP2D6) was < 22%. The MIC50 (Toxoplasma gondii [5]) was 3 µM (≈ 0.863 µg/mL), the MIC90 (Toxoplasma gondii [5]) was 5 µM (≈ 1.44 µg/mL) and the inhibition at 10 µM (CYP2C9) was > 85%. The Activity (Toxoplasma gondii [6]) was “Active”.
